Source: ChEMBL document CHEMBL1177719 (J Med Chem, 2010)
Activity calls are given as the source filed them. No cut-off for these calls is given here.

Assays:
[1] = Antioxidant activity assessed as nitric oxide scavenging activity at 60 uM; format: functional
Summary of the method: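 Compounds diluted tenfold in PBS and incubated with sodium nitroprusside (final compound 60 μM, SNP 5 mM) for 3 h at room temperature. Nitrite measured by Griess reagent, absorbance 540 nm. % inhibition given as average of triplicates ± standard deviation.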

HEK293 [2] = experiment: Cytotoxicity against human HEK293 cells at 34 uM; format: cell-based; conditions: hek293, 34 µM
[3] = target: T1, Nitric oxide synthase, inducible (Mus musculus) (UniProt P29477); experiment: Inhibition of iNOS-mediated nitric oxide production in LPS-stimulated mouse RAW 264.7 cells at 34 uM pretreated 30 mins before LPS challenge measured after 20 hrs by Griess reaction method relative to control; format: cell-based
T1 sequence (whole entry): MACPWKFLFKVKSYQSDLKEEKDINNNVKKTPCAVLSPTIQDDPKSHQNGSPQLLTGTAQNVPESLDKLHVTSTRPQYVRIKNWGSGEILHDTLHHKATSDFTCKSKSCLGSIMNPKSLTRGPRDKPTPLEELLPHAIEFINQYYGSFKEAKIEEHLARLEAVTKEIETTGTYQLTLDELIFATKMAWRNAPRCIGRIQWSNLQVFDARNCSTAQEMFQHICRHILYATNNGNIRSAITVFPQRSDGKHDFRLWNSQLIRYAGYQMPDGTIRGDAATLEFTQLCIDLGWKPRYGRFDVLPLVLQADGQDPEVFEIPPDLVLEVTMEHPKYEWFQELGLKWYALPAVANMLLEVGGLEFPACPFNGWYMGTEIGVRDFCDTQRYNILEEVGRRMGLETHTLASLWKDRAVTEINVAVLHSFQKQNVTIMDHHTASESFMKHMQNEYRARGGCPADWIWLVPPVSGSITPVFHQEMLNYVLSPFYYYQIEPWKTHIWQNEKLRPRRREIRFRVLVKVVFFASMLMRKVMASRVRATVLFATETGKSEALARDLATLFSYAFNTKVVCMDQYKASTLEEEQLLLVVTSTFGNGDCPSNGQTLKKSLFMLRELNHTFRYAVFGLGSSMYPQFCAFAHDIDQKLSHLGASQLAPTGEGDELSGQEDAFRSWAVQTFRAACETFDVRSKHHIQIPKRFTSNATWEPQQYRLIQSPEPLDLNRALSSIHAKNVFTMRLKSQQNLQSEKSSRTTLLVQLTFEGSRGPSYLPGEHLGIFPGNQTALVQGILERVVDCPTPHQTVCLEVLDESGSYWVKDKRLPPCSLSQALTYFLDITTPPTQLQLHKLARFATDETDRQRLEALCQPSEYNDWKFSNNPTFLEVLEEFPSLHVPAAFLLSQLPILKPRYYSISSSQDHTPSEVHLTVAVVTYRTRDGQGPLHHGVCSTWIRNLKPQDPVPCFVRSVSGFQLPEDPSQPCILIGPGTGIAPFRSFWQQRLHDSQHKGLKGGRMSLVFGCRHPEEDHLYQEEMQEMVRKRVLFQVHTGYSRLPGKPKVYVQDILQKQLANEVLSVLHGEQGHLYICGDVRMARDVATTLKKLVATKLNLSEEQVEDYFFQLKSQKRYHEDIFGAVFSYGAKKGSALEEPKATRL

[4] = target: NAD(P)H dehydrogenase [quinone] 1 (Mus musculus) (UniProt Q64669); experiment: Induction of quinone reductase 1 in mouse Hepa 1c1c7 cells assessed as drug level required to double enzyme activity by MTT assay
[5] = Antioxidant activity assessed as DPPH scavenging activity at 340 uM after 30 mins; format: functional
[6] = target: T1, Nitric oxide synthase, inducible (Mus musculus); experiment: Inhibition of iNOS-mediated nitric oxide production in mouse RAW 264.7 cells at 34 uM pretreated 30 mins measured after 20 hrs by Griess reaction method relative to control; format: cell-based
Summary of the method: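 RAW 264.7 macrophages seeded at 1 × 10⁵ cells/well for 24 h. Compounds in phenol red-free DMEM added 30 min before LPS (1 μg/mL), then 20 h further incubation. Nitrite in medium measured by Griess reagent at 540 nm against a sodium nitrite standard curve; inhibition at 34 μM.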

RAW264.7 [7] = experiment: Inhibition of LPS-induced COX2 expression in mouse RAW264.7 cells at 34 uM treated 15 mins before LPS challenge measured after 18 hrs by immunoblotting; format: functional, cell-based
Summary of the method: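 RAW 264.7 cells pretreated with samples 15 min, then LPS 1 μg/mL for 18 h. Lysates (30 μg protein) run on 8% SDS-PAGE, transferred to PVDF, probed with primary and HRP secondary antibodies, ECL detection. β-actin internal control; band density quantified relative to the LPS-only control; duplicate experiment.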

RAW264.7 [8] = experiment: Inhibition of LPS-induced COX2 expression in mouse RAW264.7 cells at 34 uM treated 15 mins before LPS challenge measured after 18 hrs by Western blotting relative to control; format: functional
Summary of the method: (§1)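 RAW 264.7 cells pretreated 15 min with compound (34 μM), then LPS 1 μg/mL for 18 h. Lysates (30 μg protein) run on 8% SDS-PAGE and transferred to PVDF. Blocked in 5% milk/TBST, probed for iNOS and COX-2 with HRP secondary, ECL detection, β-actin internal control. Band density relative to LPS-treated control; duplicate experiments.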

[9] = target: T2, Prostaglandin G/H synthase 1 (Ovis aries) (UniProt P05979); experiment: Inhibition of sheep seminal vesicles COX1 assessed as PGE2 production at 34 uM after 10 mins by ELISA relative to control
T2 sequence (whole entry): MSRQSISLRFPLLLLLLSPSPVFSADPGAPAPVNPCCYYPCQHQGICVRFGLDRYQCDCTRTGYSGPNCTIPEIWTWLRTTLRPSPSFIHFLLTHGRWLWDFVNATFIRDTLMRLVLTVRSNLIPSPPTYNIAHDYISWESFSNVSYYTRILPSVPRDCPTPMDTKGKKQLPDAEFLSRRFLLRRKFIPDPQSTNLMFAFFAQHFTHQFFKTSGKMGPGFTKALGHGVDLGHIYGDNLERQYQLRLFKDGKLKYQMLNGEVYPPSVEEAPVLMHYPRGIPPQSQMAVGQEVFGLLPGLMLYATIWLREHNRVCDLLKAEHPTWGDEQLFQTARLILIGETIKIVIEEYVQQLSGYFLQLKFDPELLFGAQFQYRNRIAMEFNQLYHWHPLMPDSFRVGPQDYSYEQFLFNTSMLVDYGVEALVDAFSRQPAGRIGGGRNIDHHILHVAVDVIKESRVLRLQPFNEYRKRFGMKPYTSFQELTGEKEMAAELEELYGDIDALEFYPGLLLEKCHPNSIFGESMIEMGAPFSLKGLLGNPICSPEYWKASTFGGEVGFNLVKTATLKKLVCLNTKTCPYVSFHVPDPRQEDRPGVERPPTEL
Summary of the method: (§2)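 Sheep seminal vesicle COX-1; reaction started with arachidonic acid, 10 min at room temperature, stopped with 27.8 μM indomethacin. PGE₂ quantified by competitive ELISA (PGE₂-acetylcholinesterase tracer, Ellman's reagent, 412 nm) against a PGE₂ standard curve. Result as % of solvent control; IC₅₀ from dose-response curves.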

Aromatase = target: T3, Aromatase (Homo sapiens, UniProt P11511); conditions: read-out: INH
T3 sequence (P11511 whole entry): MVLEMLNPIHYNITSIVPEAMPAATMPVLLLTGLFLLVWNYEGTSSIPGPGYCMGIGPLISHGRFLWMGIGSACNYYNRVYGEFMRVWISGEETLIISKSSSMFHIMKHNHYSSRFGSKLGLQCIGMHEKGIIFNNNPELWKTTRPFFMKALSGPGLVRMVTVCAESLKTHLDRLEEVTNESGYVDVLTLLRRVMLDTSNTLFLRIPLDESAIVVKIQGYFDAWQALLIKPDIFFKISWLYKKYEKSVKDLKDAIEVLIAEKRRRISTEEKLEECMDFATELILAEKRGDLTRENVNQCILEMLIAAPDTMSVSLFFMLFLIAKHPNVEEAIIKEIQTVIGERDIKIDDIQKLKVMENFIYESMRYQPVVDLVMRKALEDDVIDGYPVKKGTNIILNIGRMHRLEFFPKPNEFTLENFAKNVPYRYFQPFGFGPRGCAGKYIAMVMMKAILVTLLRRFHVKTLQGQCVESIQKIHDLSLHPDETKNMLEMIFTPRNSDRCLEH

HEK293 [10] = experiment: Inhibition of TNF-alpha-induced NF-kappaB activity expressed in HEK293 cells at 34 uM after 48 hrs by luciferase reporter gene assay relative to control; format: cell-based
Summary of the method: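 Stably transfected 293 cells carrying an NFκB response element–luciferase reporter, exposed to TNFα plus compound for 48 h, then assayed for luciferase. Activity expressed as % of TNFα-treated control. IC₅₀ from five serial dilutions, mean of two experiments.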

HL-60 = experiment: Cell cycle arrest in human HL60 cells assessed as accumulation at sub-G1 phase at 34 uM after 24 hrs by flow cytometry; format: functional
Summary of the method: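 HL-60 cells (2 × 10⁵/well) exposed to samples for 24 h, then stained with NIM-DAPI nuclear isolation medium. Read by flow cytometry under UV excitation; percentage of cells in subG₁ taken from the DNA histogram.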

MCF7 = experiment: Cellular uptake in human MCF7 cells assessed per millions cells at 50 uM after 24 hrs by LC/MS/MS analysis; format: ADME, cell-based; conditions: mcf7, 24 h
[11] = target: T4, Prostaglandin G/H synthase 1 (Ovis aries, UniProt P05979); experiment: Inhibition of sheep seminal vesicles COX1 assessed as PGE2 production after 10 mins by ELISA; summary of the method: as §2
T4 sequence (P05979 whole entry): T2 sequence (whole entry)

[12] = target: T5, Nitric oxide synthase, inducible (Mus musculus, UniProt P29477)
T5 sequence (P29477 whole entry): T1 sequence (whole entry)

KB = experiment: Cytotoxicity against human KB cells assessed as cell survival at 20 ug/ml after 72 hrs by sulforhodamine B method; format: functional; conditions: read-out: Activity
Summary of the method: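 Sulforhodamine B assay. KB or MCF7 cells plated with samples and held 72 h at 37 °C, 5% CO₂. Fixed 1 h in 10% trichloroacetic acid, stained with 0.4% SRB in 1% acetic acid, dye taken up in 10 mM Tris.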

RAW264.7 [13] = experiment: Inhibition of LPS-induced iNOS expression in mouse RAW264.7 cells at 34 uM treated 15 mins before LPS challenge measured after 18 hrs by Western blotting; format: functional, cell-based; summary of the method: as §1

NAD(P)H dehydrogenase [quinone] 1 (Mus musculus), sequence (Q64669 whole entry): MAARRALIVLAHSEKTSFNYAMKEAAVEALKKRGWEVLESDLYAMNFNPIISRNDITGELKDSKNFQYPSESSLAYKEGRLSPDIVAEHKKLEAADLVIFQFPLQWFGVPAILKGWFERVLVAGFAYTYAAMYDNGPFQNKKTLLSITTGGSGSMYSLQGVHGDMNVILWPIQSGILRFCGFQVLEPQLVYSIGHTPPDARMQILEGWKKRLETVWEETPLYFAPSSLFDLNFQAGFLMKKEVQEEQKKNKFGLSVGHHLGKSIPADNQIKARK

| SMILES | Activity [1] | Activity (HEK293 [2]) | inhibition [3] | CD [4] | inhibition [5] | Activity [6] | inhibition (RAW264.7 [7]) | fold change (FC) (RAW264.7 [8]) | inhibition [9] | inhibition at 34 µM (Aromatase) | inhibition (HEK293 [10]) | Activity (HL-60) | Drug uptake (MCF7) | IC50 [11] | IC50 [12] | viability at 20 µg/mL (KB) | inhibition (RAW264.7 [13]) |
| --- | --- | --- | --- | --- | --- | --- | --- | --- | --- | --- | --- | --- | --- | --- | --- | --- | --- |
| O=S(=O)([O-])Oc1ccc(/C=C/c2cc(O)cc(OS(=O)(=O)[O-])c2)cc1.[K+].[K+] | 0% | Non-toxic | 41.7% | > 10.1 µM | 6.8% | inactive | inactive | 0.6 | 23.3% | 22.5% | 53.4% | – | – | – | – | – | – |
| Oc1ccc(/C=C/c2cc(O)cc(O)c2)cc1 [RESVERATROL] | – | Non-toxic | – | – | – | – | inactive | – | 75.2% | – | 75.7% | 24.9% | 54.7 pmol | 6.65 µM | 15 µM | 47.8% | Active |
